Laboratory results from ChEMBL document CHEMBL4814057, “4-4-(Anilinomethyl)-3-[4-(trifluoromethyl)phenyl]-1H-pyrazol-1-ylbenzoic acid derivatives as potent anti-gram-positive bacterial agents” (Eur J Med Chem, 2021).
Converted amounts (≈) assume the structure as drawn. The source made the active and inactive calls. The calls are words filed in the database; no cut-off is given here.

Tests used:
Enterococcus faecium [1] = assay: Antimicrobial activity against vancomycin-resistant Enterococcus faecium clinical isolate 1088051 by CLSI-based broth microdilution assay; type: functional
Enterococcus faecium [2] = assay: Antimicrobial activity against vancomycin-resistant Enterococcus faecium clinical isolate 1091563 by CLSI-based broth microdilution assay; type: functional
Enterococcus faecium [3] = assay: Antimicrobial activity against vancomycin-resistant Enterococcus faecium clinical isolate 1091720 by CLSI-based broth microdilution assay; type: functional
Enterococcus faecium [4] = assay: Antimicrobial activity against vancomycin-resistant Enterococcus faecium clinical isolate 1094112 by CLSI-based broth microdilution assay; type: functional
Enterococcus faecium [5] = assay: Antimicrobial activity against vancomycin-resistant Enterococcus faecium clinical isolate 1100440 by CLSI-based broth microdilution assay; type: functional
Enterococcus faecium [6] = assay: Antimicrobial activity against vancomycin-resistant Enterococcus faecium clinical isolate 1088168 by CLSI-based broth microdilution assay; type: functional
Staphylococcus aureus [7] = assay: Antimicrobial activity against methicillin-sensitive Staphylococcus aureus ATCC 29213 by CLSI-based broth microdilution assay; type: functional
Staphylococcus aureus [8] = assay: Antimicrobial activity against methicillin-sensitive Staphylococcus aureus clinical isolate 1088060 by CLSI-based broth microdilution assay; type: functional
Procedure, shortened: (§1)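 Broth microdilution starting at 50 µg/ml with 2-fold serial dilutions; run in triplicate.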

Staphylococcus aureus [9] = assay: Antimicrobial activity against methicillin-sensitive Staphylococcus aureus clinical isolate 1088105 by CLSI-based broth microdilution assay; type: functional
Staphylococcus aureus [10] = assay: Antimicrobial activity against methicillin-sensitive Staphylococcus aureus clinical isolate 1088626 by CLSI-based broth microdilution assay; type: functional
Staphylococcus aureus [11] = assay: Inhibition of RNA synthesis in Staphylococcus aureus ATCC 29213 at 8 times MIC measured by liquid scintillation counter; type: functional
Procedure, shortened: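 Early-exponential cells in CAMHB added to drug (40x stock) in triplicate, with a no-drug control. After 30 min pre-incubation at room temperature, [3H]thymidine 3.0 µCi/tube (DNA) or [3H]uridine 0.5 µCi/tube (RNA) added for 30 min at room temperature. Stopped with cold TCA, precipitate filtered and washed, then scintillation counted.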

Staphylococcus aureus [12] = assay: Antimicrobial activity against methicillin-susceptible Staphylococcus aureus ATCC 25923 assessed as bacterial growth inhibitions by CLSI protocol based microdilution method; type: functional
Staphylococcus aureus [13] = assay: Antimicrobial activity against antibiotic-resistant Staphylococcus aureus BM-2312 assessed as bacterial growth inhibitions by CLSI protocol based microdilution method; type: functional
Staphylococcus aureus [14] = assay: Antimicrobial activity against methicillin-resistant Staphylococcus aureus ATCC 33591 assessed as bacterial growth inhibitions by CLSI protocol based microdilution method; type: functional
Staphylococcus aureus [15] = assay: Antimicrobial activity against methicillin-resistant Staphylococcus aureus ATCC 700699 assessed as bacterial growth inhibitions by CLSI protocol based microdilution method; type: functional
Staphylococcus aureus [16] = assay: Antimicrobial activity against methicillin-resistant Staphylococcus aureus ATCC 33592 assessed as bacterial growth inhibitions by CLSI protocol based microdilution method; type: functional
[17] = system: Staphylococcus epidermidis; assay: Antimicrobial activity against methicillin-resistant Staphylococcus epidermidis ATCC 700296 assessed as bacterial growth inhibitions by CLSI protocol based microdilution method; type: functional
Bacillus subtilis = assay: Antimicrobial activity against Bacillus subtilis ATCC 6623 assessed as bacterial growth inhibitions by CLSI protocol based microdilution method; type: functional; procedure, shortened: as §1
Enterococcus faecium [18] = assay: Antimicrobial activity against vancomycin-resistant Enterococcus faecium ATCC 700221 assessed as bacterial growth inhibitions by CLSI protocol based microdilution method; type: functional
[19] = Selectivity index, ratio of IC50 for cytotoxicity against human HEK-293T cells to MIC of antimicrobial activity against methicillin-resistant Staphylococcus aureus ATCC 700699; type: toxicity, cell-based; details: read-out: Selectivity Index
Procedure, shortened: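 Ratio of HEK293 IC50 to MIC. HEK293 cells (4000/well, EMEM with 10% FBS, 37 °C, 5% CO2) treated 24 h with a concentration range in DMSO. Resazurin added for 4 h, fluorescence read at ex 560/em 590 nm. IC50 fitted.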

Staphylococcus aureus [20] = assay: Antibiofilm activity against Staphylococcus aureus ATCC 25923 assessed as inhibition of biofilm formation at 2 times MIC after 24 hrs by crystal violet staining based assay relative to control; type: functional; parameters: scale not given: the % may be the effect or the level left
Procedure, shortened: (§2)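 Overnight culture brought to 0.5 McFarland in PBS, diluted 1:100 in CAMHB with 1% glucose. Inhibition: cells plus compound (in DMSO) at 2x, 1x, 0.5xMIC, 24 h at 35 °C, triplicate. Destruction: 24 h biofilm grown without drug, washed, fresh medium with compound, further 24 h. Then washed, dried, 0.1% crystal violet, solubilized in 33% acetic acid, OD 620 nm. Controls are DMSO-only and broth-only wells.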

Staphylococcus aureus [21] = assay: Antibiofilm activity against Staphylococcus aureus ATCC 25923 assessed as inhibition of biofilm formation at 0.5 times MIC after 24 hrs by crystal violet staining based assay relative to control; type: functional, organism-based; procedure, shortened: as §2
Staphylococcus aureus [22] = assay: Antibiofilm activity against Staphylococcus aureus ATCC 25923 assessed as destruction of biofilm formation at 2 times MIC after 24 hrs by crystal violet staining based assay relative to control; type: functional; procedure, shortened: as §2
Staphylococcus aureus [23] = assay: Antibiofilm activity against Staphylococcus aureus ATCC 25923 assessed as destruction of biofilm formation at 1 times MIC after 24 hrs by crystal violet staining based assay relative to control; type: functional; procedure, shortened: as §2
Staphylococcus aureus [24] = assay: Antibiofilm activity against Staphylococcus aureus ATCC 25923 assessed as destruction of biofilm formation at 0.5 times MIC after 24 hrs by crystal violet staining based assay relative to control; type: functional, organism-based; procedure, shortened: as §2
Enterococcus faecalis [25] = assay: Antibiofilm activity against Enterococcus faecalis ATCC 29212 assessed as inhibition of biofilm formation at 1 times MIC after 24 hrs by crystal violet staining based assay relative to control; type: functional; procedure, shortened: as §2
Enterococcus faecalis [26] = assay: Antibiofilm activity against Enterococcus faecalis ATCC 29212 assessed as inhibition of biofilm formation at 0.5 times MIC after 24 hrs by crystal violet staining based assay relative to control; type: functional; procedure, shortened: as §2
Staphylococcus aureus [27] = assay: Antibacterial activity against methicillin resistant Staphylococcus aureus ATCC 700699 persisters assessed as reduction in viability at 16 times MIC by colony counting method; type: functional, organism-based
Procedure, shortened: (§3)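 Stationary-phase S. aureus from overnight CAMHB culture (35 °C, 200 rpm), washed thrice in PBS, diluted to ~5 × 10^8 CFU/ml. Incubated with antibiotic at 35 °C, 200 rpm. Aliquots taken at set times, washed, serially diluted in PBS, drop-plated (6 × 6) on TSA with 5% sheep blood. Colonies counted after 18–20 h at 35 °C. Triplicates.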

Staphylococcus aureus [28] = assay: Antibacterial activity against methicillin resistant Staphylococcus aureus ATCC 700699 persisters assessed as reduction in viability at 8 times MIC measured within 4 hrs by colony counting method; type: functional; details: time hrs <=4; procedure, shortened: as §3
Staphylococcus aureus [29] = assay: Antibacterial activity against methicillin resistant Staphylococcus aureus ATCC 700699 persisters assessed as reduction in viability at 4 times MIC measured within 4 hrs by colony counting method; type: functional; details: time hrs <=4; procedure, shortened: as §3
Staphylococcus aureus [30] = assay: Antibacterial activity against methicillin resistant Staphylococcus aureus ATCC 700699 persisters assessed as reduction in viability at 2 times MIC measured within 4 hrs by colony counting method; type: functional; details: time hrs <=4; procedure, shortened: as §3
Staphylococcus aureus [31] = assay: Bactericidal activity against Staphylococcus aureus ATCC 700699 assessed as reduction bacterial growth at 4X MIC measured after 6 hrs by time-kill kinetic assay; type: functional, organism-based
Procedure, shortened: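 Log-phase culture diluted to ~5 × 10^6 CFU/ml in warm CAMHB, exposed at 4xMIC, 35 °C. 20 µl samples every 2 h, 10-fold dilutions to 10^-5, 6 × 6 drop plating. CFU/ml counted after 18–24 h at 35 °C; triplicate.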

Staphylococcus aureus [32] = assay: Antibacterial activity against vancomycin-intermediate susceptible Staphylococcus aureus ATCC 25923 assessed as bacterial growth inhibition by measuring fold increase in MIC between 8 passages by broth dilution method; type: functional
Staphylococcus aureus [33] = assay: Antibacterial activity against vancomycin-intermediate susceptible Staphylococcus aureus ATCC 25923 assessed as bacterial growth inhibition by measuring fold increase in MIC between 14 passages by broth dilution method; type: functional
Enterococcus faecalis [34] = assay: Antibacterial activity against vancomycin-intermediate Enterococcus faecalis ATCC 29212 assessed as bacterial growth inhibition by measuring fold increase in MIC after14 passages by broth dilution method; type: functional, organism-based
Enterococcus faecalis [35] = assay: Antimicrobial activity against vancomycin-susceptible Enterococcus faecalis ATCC 29212 assessed as bacterial growth inhibitions by CLSI protocol based microdilution method

C[C@@H](O)[C@H]1C(=O)N2C(C(=O)O)=C(S[C@@H]3CN[C@H](C(=O)N(C)C)C3)[C@H](C)[C@H]12 [MEROPENEM]
MIC (Enterococcus faecium [1]): 2 µg/mL (≈ 5.22 µM) | MIC (Enterococcus faecium [2]): 2 µg/mL (≈ 5.22 µM) | MIC (Enterococcus faecium [3]): 8 µg/mL (≈ 20.9 µM) | MIC (Enterococcus faecium [4]): 8 µg/mL (≈ 20.9 µM) | MIC (Enterococcus faecium [5]): 4 µg/mL (≈ 10.4 µM) | MIC (Enterococcus faecium [6]): 4 µg/mL (≈ 10.4 µM) | MIC (Staphylococcus aureus [7]): 0.06 µg/mL (≈ 0.156 µM) | MIC (Staphylococcus aureus [8]): 0.06 µg/mL (≈ 0.156 µM) | MIC (Staphylococcus aureus [9]): 0.12 µg/mL (≈ 0.313 µM) | MIC (Staphylococcus aureus [10]): 0.06 µg/mL (≈ 0.156 µM)

CO[C@H]1/C=C/O[C@@]2(C)Oc3c(C)c(O)c4c(O)c(c(/C=N/N5CCN(C)CC5)c(O)c4c3C2=O)NC(=O)/C(C)=C\C=C\[C@H](C)[C@H](O)[C@@H](C)[C@@H](O)[C@@H](C)[C@H](OC(C)=O)[C@@H]1C [RIFAMPIN]
inhibition (INH) (Staphylococcus aureus [11]): 76.3%

O=C(O)c1ccc(-n2cc(CNc3cc(Cl)c(F)c(Cl)c3)c(-c3ccc(C(F)(F)F)cc3)n2)cc1
MIC (Staphylococcus aureus [12]): 0.78 µg/mL (≈ 1.49 µM) | MIC (Staphylococcus aureus [13]): 0.78 µg/mL (≈ 1.49 µM) | MIC (Staphylococcus aureus [14]): 0.78 µg/mL (≈ 1.49 µM) | MIC (Staphylococcus aureus [15]): 0.78 µg/mL (≈ 1.49 µM) | MIC (Staphylococcus aureus [16]): 0.78 µg/mL (≈ 1.49 µM) | MIC [17]: 0.78 µg/mL (≈ 1.49 µM) | MIC (Bacillus subtilis): 0.78 µg/mL (≈ 1.49 µM) | MIC (Enterococcus faecium [18]): 0.78 µg/mL (≈ 1.49 µM) | selectivity ratio [19]: 33 | Activity (Staphylococcus aureus [20]): > 85% | Activity (Staphylococcus aureus [21]): inactive | Activity (Staphylococcus aureus [22]): 70% | Activity (Staphylococcus aureus [23]): 55% | Activity (Staphylococcus aureus [24]): inactive | Activity (Enterococcus faecalis [25]): inactive | Activity (Enterococcus faecalis [26]): inactive | Activity (Staphylococcus aureus [27]): Active | Activity (Staphylococcus aureus [28]): 1 log10CFU/ml | Activity (Staphylococcus aureus [29]): 1 log10CFU/ml | Activity (Staphylococcus aureus [30]): 1 log10CFU/ml | Activity (Staphylococcus aureus [31]): Active | fold change (FC) (Staphylococcus aureus [32]): 2 | fold change (FC) (Staphylococcus aureus [33]): 2 | Activity (Enterococcus faecalis [34]): inactive | MIC (Enterococcus faecalis [35]): 1.56 µg/mL (≈ 2.98 µM)
